KCNK3 block: human KCNK3 channel inhibitors, primary screen, CHO cells, FluxOR thallium flux, B-score | FluxOR fluorescence; active compounds read low | B-score at 10 µM | hit rate 0.84% among 340,000 | AID 602410, 2012;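 active = B-score under library mean minus 4 SD, starting fluorescence ratio at most library mean plus 5 SD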;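 also: more negative B-score means stronger inhibition of thallium flux through KCNK3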
KCNK9 inh: KCNK9 potassium channel inhibitors, primary screen, HEK293 cells, thallium flux. Potassium channel subfamily K member 9 (Homo sapiens), Q9NPC2. FluxOR thallium flux fluorescence; active compounds read low. B-score at 10 µM. hit rate 1.2% among 310,000. AID 488922, 2010;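 active = ratio B-score over 3 SD below the library mean, with starting fluorescence within 5 SD of its mean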;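 also: negative B-score means less thallium flux so channel inhibition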
hERG protect: hERG rescue from dofetilide block, primary screen, cell-based, CHO-hERG, FluxOR thallium flux, dofetilide IC70. dofetilide IC70 present. activation (rescue from dofetilide block), less the hit threshold, % at 10 µM. hit rate 0.51% among 310,000. AID 1511, 2009;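 active = activation above the mean of controls blocked by dofetilide plus 5 SD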;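 also: thallium influx through hERG after potassium depolarization seen as dye fluorescence rise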
PHOSPHO1 inh: PubChem AID 1565. Phosphoethanolamine/phosphocholine phosphatase (Homo sapiens), Q8TCT1. recombinant PHOSPHO1, absorbance phosphatase assay. inhibition, % at 13.3 µM. hit rate 1.1% among 290,000; in the data active = inhibition above about 60%
Target sequence (Q8TCT1 whole entry, looked up): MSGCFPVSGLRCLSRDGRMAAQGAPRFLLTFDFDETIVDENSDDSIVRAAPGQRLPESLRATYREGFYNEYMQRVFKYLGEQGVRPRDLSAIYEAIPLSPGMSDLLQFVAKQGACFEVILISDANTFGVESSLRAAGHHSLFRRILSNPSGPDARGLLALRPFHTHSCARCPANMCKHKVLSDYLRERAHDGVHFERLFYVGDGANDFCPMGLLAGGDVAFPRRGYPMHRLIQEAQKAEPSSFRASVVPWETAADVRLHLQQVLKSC
KCNQ1 pot: potentiators or activators of KCNQ1 channel, primary screen, cell-based, thallium flux, high-throughput; Potassium voltage-gated channel subfamily KQT member 1 (Homo sapiens), P51787; CHO-K1 KCNQ1, thallium flux FluxOR fluorescence; active compounds read high; B-score at 10 µM; hit rate 0.35% among 310,000; AID 2648, 2010;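 active = fluorescence ratio B-score, a plate-corrected score, at least three library SD, with initial intensity B-score within 5 SD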
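Medium – assay buffer, equal DMSO in all wells · Material – CHO-K1 cell line with stable KCNQ1 potassium channel expression · Signal – kinetic FluxOR thallium fluorescence, 10-s 1-Hz baseline, 110-s post-stimulus read · Compound – single concentration per compound, DMSO matched to controls · Schedule – 37 °C overnight plating, 90-min dark dye load, 20-min compound pretreatment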
KCNQ1 block: inhibitors of human KCNQ1 channel, primary screen, cell-based, thallium flux, high-throughput; hit rate 1.3% among 310,000; CHO-K1 KCNQ1, FluxOR thallium flux fluorescence; active compounds read high; Potassium voltage-gated channel subfamily KQT member 1 (Homo sapiens), P51787; B-score at 10 µM;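 active = compounds whose thallium flux B-score, printed positive for inhibition, exceeds three library SD while starting fluorescence stays within three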;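 also: channel opened by potassium depolarization with thallium stimulus after 20 min compound exposure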
KCNQ1 block val: KCNQ1 potassium channel inhibitors, confirmation, cell-based, Tl flux, duplicate; shares compounds with KCNQ1 block; KCNQ1 cell line, FluxOR thallium flux fluorescence; inhibition, % at 10 µM; hit rate 93% among 1,600;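 active = primary screen active, with duplicate mean exceeding buffer control mean plus 3 SD of buffer wells, cut at about 28% in these data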;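 also: 0% = buffer control ratio and 100% = XE991 inhibitor control ratio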
CHO KCNQ1 ctr: thallium flux effects in parental CHO cells, counter-screen for KCNQ1 inhibitor project, cell-based, Tl flux. shares compounds with KCNQ1 block. parental CHO-K1, FluxOR thallium flux fluorescence ratio; active compounds read low; zero means no signal rise above baseline. fluorescence ratio (Tl flux) at 10 µM. hit rate 21% among 1,600. AID 588366, 2011;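 active = mean of duplicate thallium-flux fluorescence ratios in parental host cells more than 5 SD below the buffer control mean, cut at about 0.38 in these data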;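 also: ratio is peak minus minimum fluorescence divided by baseline fluorescence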
KCNQ1 APC inh: KCNQ1 channel inhibitors, confirmation, orthogonal assay, cell-based, automated electrophysiology. shares compounds with KCNQ1 block. KCNQ1-CHO cells, automated patch clamp current. calls only at 10 µM. hit rate 20% among 490;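 active = KCNQ1 current drop exceeding 3 SD of negative control wells, seen in both duplicate runs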;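 also: steady state current during a 2 s step from -80 to +40 mV; negative values mean current inhibition and positive values mean potentiation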
KCNQ2 spec: KCNQ2 channel inhibition, selectivity assay for KCNQ1 inhibitor project, cell-based | inhibition, % at 10 µM | hit rate 71% among 1,600 | KCNQ2 cells, FluxOR thallium flux fluorescence | shares compounds with KCNQ1 block;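 active = mean percent inhibition of the KCNQ2 thallium signal more than 5 SD above the buffer-only control wells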;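 also: KCNQ2 expressed in CHO cells; 0% = buffer control wells and 100% = XE-991 inhibitor control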
KCNQ1-KCNE1 inh: KCNQ1/KCNE1 channel inhibition, selectivity assay for KCNQ1 inhibitor project, CHO-K1 cells, thallium flux, FluxOR; shares compounds with KCNQ1 block; FluxOR thallium flux fluorescence; inhibition, % at 10 µM; hit rate 77% among 1,600;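 active = mean percent inhibition of duplicate wells above the buffer-only control mean plus 3 SD of those controls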;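 also: 0% = buffer only wells and 100% = XE-991 inhibitor control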
KCNK9 inh conf: KCNK9 potassium channel inhibitors, confirmation, HEK293 cells, thallium flux, duplicate; shares compounds with KCNK9 inh; FluxOR thallium flux fluorescence; inhibition, % at 10 µM; hit rate 43% among 4,900; AID 492992, 2010;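 active = thallium signal inhibited by more than 5 SD of the compound-free buffer control wells, on both duplicate plates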;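 also: 0% = assay buffer control wells without compound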
Kir2-1 spec: mouse Kir2.1 channel inhibition, confirmation, selectivity assay for KCNK9 modulator project, cell-based, HEK293, thallium flux; shares compounds with KCNK9 inh; Kir2.1 cells, FluxOR thallium flux fluorescence; hit rate 4% among 4,900; inhibition, % at 10 µM;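 active = thallium signal drop more than 5 SD beyond the mean of the no-compound control wells, seen in both duplicate plates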;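 also: signal is fluorescence rise after thallium addition divided by baseline fluorescence; plate controls were assay buffer only for no effect and full block by chlorpromazine control for full effect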
Target sequence (P35561 whole entry, looked up): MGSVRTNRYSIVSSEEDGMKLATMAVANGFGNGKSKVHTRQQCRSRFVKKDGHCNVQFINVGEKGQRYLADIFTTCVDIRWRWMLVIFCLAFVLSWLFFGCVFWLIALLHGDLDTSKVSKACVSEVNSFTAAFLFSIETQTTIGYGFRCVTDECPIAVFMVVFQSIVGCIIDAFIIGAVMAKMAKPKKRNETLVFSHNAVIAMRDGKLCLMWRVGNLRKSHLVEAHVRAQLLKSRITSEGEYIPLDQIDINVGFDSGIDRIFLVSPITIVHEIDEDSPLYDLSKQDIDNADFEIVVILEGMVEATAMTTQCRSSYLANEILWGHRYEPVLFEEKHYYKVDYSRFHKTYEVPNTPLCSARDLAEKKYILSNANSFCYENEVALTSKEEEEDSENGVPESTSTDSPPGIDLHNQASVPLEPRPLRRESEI
KCNK9 uninduced: thallium flux in non-induced HEK293 cells, confirmation, counter-screen for KCNK9 inhibitor project, cell-based, second counter screen, non-induced KCNK9-HEK293; FluxOR thallium flux; hit rate 40% among 4,900; inhibition, % at 10 µM; shares compounds with KCNK9 inh;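 active = thallium signal drop beyond 5 SD of the untreated control mean, on both duplicate plates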;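 also: plate controls were buffer only IC0 wells for no effect and SID17386958 at its maximal inhibitory level for full effect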
The depositor's hits bear a star; i = inactive; x = no result given; + = active, no number. The list is not random: actives were taken first. Their share in the collection is about 4%.

SMILES	KCNK3 block	KCNK9 inh	hERG protect	PHOSPHO1 inh	KCNQ1 pot	KCNQ1 block	KCNQ1 block val	CHO KCNQ1 ctr	KCNQ2 spec	KCNQ1-KCNE1 inh	KCNK9 inh conf	Kir2-1 spec	KCNK9 uninduced	others
Clc1ccc(C(c2nnnn2CCc2ccccc2)N2CCSCC2)cc1 (stereo unspecified)	i	-14.1*	0.9	10.6	i	7*	116.0*	0.419	105.7%*	82.0%*	56.0%*	i	45.5%*	KCNQ1 APC inh=i
COc1c(CC=C(C)C)c(O)cc2oc(=O)c3c4ccc(O)cc4oc3c12	x	i	-9.8	x	i	i	x	x	x	x	x	x	x
CCCCOc1ccc(CC(=O)NCC(=O)O)cc1	i	i	-2.8	-4.5	i	i	x	x	x	x	x	x	x
O=S(=O)(c1ccc(Cl)s1)N1CCC(Cc2ccccc2)CC1	i	i	-12.6	-4.9	i	6*	71.5*	0.431	113.7%*	56.0%*	i	i	i
Cc1cc(C(=O)Nc2ccc(Cl)cc2)c(C)n1-c1ccccc1	i	i	-7.2	38.6	i	13*	124.0*	0.387	115.0%*	98.0%*	i	i	i	KCNQ1 APC inh=i
CC(Cc1cccs1)NC(=S)Nc1ccc(Cl)cc1 (stereo unspecified)	i	-10.4*	-21.4	6.5	i	8*	50.0*	0.49	67.3%*	65.5%*	37.5%*	i	i
CC(=O)c1ccc2c(c1)C1C=CCC1C(c1cc3c(cc1Br)OCO3)N2 (stereo unspecified)	i	-8.66*	-21.7	x	i	8*	139.5*	0.418	99.3%*	145.0%*	50.0%*	i	37.0%*	KCNQ1 APC inh=i
O=C(/C=C/c1nc2ccccc2s1)N1CCCCCC1	i	i	-9.8	2.2	i	i	x	x	x	x	x	x	x
S=C(Nc1ccc(Cc2ccncc2)cc1)Nc1cccc(Cl)c1	i	i	-9.6	8.1	i	8*	67.5*	0.511	86.3%*	37.0%*	i	i	i
Cc1ccc(Cl)cc1NC(=O)CC(O)(C(F)(F)F)C(F)(F)F	i	-19.2*	-18.4	-21.3	i	8*	89.5*	0.47	i	83.0%*	i	29.0%*	28.0%*
O=C(c1ccc(F)cc1)N1CCN(c2cc(N3CCCCC3)c(F)cc2[N+](=O)[O-])CC1	i	i	-7.6	8.2	i	i	x	x	x	x	i	i	i
COc1ccc(-c2onc(C)c2-c2cnn(-c3ccccc3)c2)c(O)c1C	i	i	-9.9	-6.8	i	6*	44.0*	0.404	115.3%*	39.0%*	i	i	i
CCCOC(=O)C(C)n1c(-c2ccccc2)nc2ccccc2c1=O (stereo unspecified)	i	-10.6*	-9.5	19.2	i	7*	0.0	0.477	i	57.5%*	51.0%*	i	35.5%*
COc1ccc(S(=O)(=O)N2CCC(NC(=O)c3cccc(F)c3)CC2)cc1	i	i	1.4	7.8	i	i	x	x	x	x	x	x	x
Cc1ccc(S(=O)(=O)N2CCN(Cc3ccccc3C(F)(F)F)CC2)cc1	i	i	-11.8	19.4	i	10*	85.0*	0.409	94.0%*	94.5%*	i	i	i
CCC(CC)NC(=O)Nc1ccc(F)c(Cl)c1	i	-8.58*	-12.2	27.7	i	9*	44.5*	0.546	i	62.5%*	44.0%*	i	i
O=S(=O)(c1cccc(F)c1)N1CCN(Cc2ccc3c(c2)OCO3)CC1	i	i	-10.4	11.6	i	i	x	x	x	x	i	i	i
O=C(Nc1ccc(Cl)cc1)Nc1ccccc1NS(=O)(=O)c1cccs1	i	-10.4*	-6.5	1.0	i	7*	81.0*	0.556	66.0%*	i	32.0%*	i	i
COc1ccc(NC(=O)CN2CCN(c3ccc(C)cc3C)CC2)cc1	i	i	-1.3	28.7	i	i	x	x	x	x	i	i	i
Cc1nccc(-c2ccc(-n3cnc4ccccc43)cc2)n1	i	i	-7.4	-1.3	i	i	x	x	x	x	i	i	i
COc1ccccc1CNC(=O)c1nccnc1CO	i	i	-2.2	32.7	i	i	x	x	x	x	x	x	x
CC(C)(C)c1nc(SCC(=O)c2ccccc2)c2ccccc2n1	i	-9.04*	-18.7	30.4	i	9*	84.5*	0.679	i	58.5%*	46.5%*	51.0%*	47.0%*
CC1Cc2ccccc2N1S(=O)(=O)c1cccc(C(=O)NCc2ccccn2)c1 (stereo unspecified)	i	x	x	x	x	x	x	x	x	x	x	x	x
Cc1cc(SCC(N)=O)nc(SCC(=O)c2ccccc2)n1	i	i	2.5	14.0	i	i	x	x	x	x	x	x	x
COc1ccc(NC(=O)CN2CCN(c3c(C)cccc3C)CC2)cc1	i	i	-7.7	x	i	i	x	x	x	x	i	i	i
